Entries after “also recorded” stand apart in the source; their conditions may differ. Where no end group is shown, it is not given here. [ ]: non-standard residue; d: D form. Nle = CCCC[C@H](N)C(=O)O; Nva = CCC[C@H](N)C(=O)O; Aib = CC(C)(N)C(=O)O
Key:
[1] = tested on: Aβ1–42 toxicity in PC-12 cells; test: MTT cell viability assay, Aβ1–42 co-incubated with tetrapeptides; format: cell-based; conditions: calculated from OD570 of MTT assay in PC-12 cells
Outline: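 PC-12 cells were grown in F-12K with 5% FBS and 10% horse serum and used at 70% confluence. For the assay, medium was switched to F-12K with 10% FBS, and cells were seeded at 17 000/well overnight. Monomerized Aβ1–42 was added with test peptide (DMSO stock diluted in PBS; 1:1, 1:5, 1:10) for 6 h. MTT was then added for 4 h, followed by DMSO solubilization and OD570. Inhibition % = 100×(OD peptide+Aβ − OD Aβ)/(OD control − OD Aβ).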

Aβ1–42 [2] = biological target: T1, Aβ1–42 (Homo sapiens, UniProt P05067); test: Electron microscopy; conditions: HRTEM and STEM, Aβ1–42/test peptide 1:5, 37 °C, 72 h
Outline: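 HFIP-treated Aβ1–42 (50 μM in 10 mM sodium phosphate buffer, pH 7.4) mixed in equal volumes with test or control tetrapeptide (250 μM, from DMSO stock) to give 1:5, then held 72 h at 37 °C. Peptides alone were imaged too. Samples were fixed on carbon-coated copper grids with 0.5% glutaraldehyde, washed in water, negatively stained with 2% uranyl acetate and imaged at 120 keV.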

[3] = Electron microscopy of tetrapeptides incubated alone; format: physicochemical; conditions: HRTEM and STEM, peptide alone in SPB pH 7.4, 37 °C, 72 h
Outline: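 Test peptide stock (5 mM in DMSO) diluted to 250 μM in 10 mM SPB, pH 7.4, and incubated alone at 37 °C for 72 h. A droplet is fixed on carbon-coated copper grids with 0.5% glutaraldehyde, washed with ultrapure water and negatively stained with 2% uranyl acetate. Grids are imaged by HRTEM/STEM at 120 keV.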

[4] = tested on: Aβ1–40 toxicity for PC-12 cells; test: MTT cell viability assay with Aβ1–40; format: cell-based; conditions: data not shown
Aβ1–42 [5] = biological target: T1, Aβ1–42; test: ThT fluorescence assay of Aβ1–42 aggregation; format: biochemical; conditions: Aβ1–42 2 μM + peptide 20 μM (1:10), Aβ1–42 alone = 100%, n = 3
Outline: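 Aβ1–42 (2 μM) was incubated with test peptide at 1:10 in wells containing ThT (2.5 μM, glycine-NaOH pH 8.5), at 37 °C with shaking at 200 rpm. Fluorescence (ex 445/em 485 nm) was read at intervals over 7 days. Blank was subtracted, and RFU was normalized to the Aβ1–42-alone rise over ThT alone (100%). Triplicates were averaged.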

Aβ1–42 [6] = biological target: T1, Aβ1–42; test: Circular dichroism secondary structure analysis of Aβ1–42; format: biochemical; conditions: CD, Aβ1–42/peptide 1:5, 12 h, 37 °C
Outline: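 Aβ1–42 (NaOH stock diluted to 20 μM in sodium phosphate buffer) mixed 1:5 with test peptide (TFE stock diluted to 100 μM), 12 h at 37 °C. Spectra taken at 0 and 12 h, 190–260 nm, 37 °C, 1 mm cell, 50 nm/min, 2 nm bandwidth, averaging 3 scans. Buffer blank and inhibitor-alone spectra subtracted, then deconvolution into secondary-structure percentages.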

T1 sequence (P05067 672-713): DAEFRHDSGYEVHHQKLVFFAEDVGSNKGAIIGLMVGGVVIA

| Substance | inhibition (%) of Aβ1–42 (2 μM) ([1]; test peptide 2 μM) [%] | inhibition (%) of Aβ1–42 (2 μM) ([1]; test peptide 10 μM) [%] | inhibition (%) of Aβ1–42 (2 μM) ([1]; test peptide 20 μM) [%] | also measured |
| --- | --- | --- | --- | --- |
| Ile-Val-Ile-Ala [compound 7] | 0 | 3.0 | 2.0 |  |
| Leu-Val-Ile-Ala [compound 5] | 0 | 0 | 0 |  |
| Pro-Pro-Ile-Ala [compound 25] | 14.0 | 39.0 | 90.0 |  |
| Pro-Val-Ile-Ala [compound 9] | 0 | 0 | 0 |  |
| VVI[dA] [compound 39] | 0 |  | 4.0 |  |
| VVI[dF] [compound 43] | 0 | 0 | 4.0 | morphology of Aβ1–42 aggregates upon co-incubation (Aβ1–42 [2]): small truncated aggregates were found in bunches; self-aggregation of peptide incubated alone [3]: large clusters of amorphous aggregates |
| VV[Aib]A [compound 34] | 1.0 | 0 | 11.0 |  |
| VV[Nle]A [compound 38] | 0 | 0 | 0 |  |
| VV[Nva]A [compound 37] | 0 | 0 | 1.0 |  |
| VV[dA]A [compound 27] | 0 | 0 | 11.0 |  |
| VV[dF]A [compound 35] | 4.0 | 10.0 | 9.0 |  |
| VV[dI]A [compound 26] | 0 | 0 | 0 |  |
| VV[dL]A [compound 28] | 0 | 2.0 | 10.0 |  |
| VV[dP]A [compound 32] | 27.0 | 26.0 | 21.0 |  |
| VV[dV]A [compound 30] | 0 | 0 | 0 |  |
| V[Aib]IA [compound 20] | 0 | 22.0 |  | inhibition of Aβ1–40 toxicity [4]: did not show inhibition; also recorded: lack of activity; RFU, time-dependent ThT study (Aβ1–42 [5]; at 24 h): 6%; RFU, time-dependent ThT study (Aβ1–42 [5]; at 3 days): 4%; RFU, time-dependent ThT study (Aβ1–42 [5]; at 5 days): 10.9%; RFU, time-dependent ThT study (Aβ1–42 [5]; at 7 days): 11.4%; random coil form of Aβ1–42 co-incubated with inhibitor (Aβ1–42 [6]; Aβ1–42 alone at 12 h 42.3%): 58.5%; β-sheet conformation of Aβ1–42 co-incubated with inhibitor (Aβ1–42 [6]; Aβ1–42 alone at 12 h 47.1%): 14.2%; morphology of Aβ1–42 aggregates upon co-incubation (Aβ1–42 [2]): no such aggregates were formed; self-aggregation of peptide incubated alone [3]: did not exhibit any self-aggregation |
| V[dA]IA [compound 13] | 0 | 0 | 0 |  |
| V[dF]IA [compound 21] | 0 | 5.0 | 0 |  |
| V[dI]IA [compound 16] | 20.0 | 20.0 | 27.0 |  |
| V[dL]IA [compound 14] | 5.0 | 0 | 1.0 |  |
| V[dP]IA [compound 18] | 7.0 | 20.0 | 64.0 |  |

| Substance | inhibition (%) of Aβ1–42 (2 μM) ([1]; test peptide 2 μM) [%] | inhibition (%) of Aβ1–42 (2 μM) ([1]; test peptide 10 μM) [%] | inhibition (%) of Aβ1–42 (2 μM) ([1]; test peptide 20 μM) [%] | also measured |
| --- | --- | --- | --- | --- |
| V[dV]IA [compound 12] | 0 | 0 | 0 |  |
| Val-Ile-Ile-Ala [compound 17] | 0 | 0 | 0 |  |
| Val-Leu-Ile-Ala [compound 15] | 0 | 0 | 13.0 |  |
| Val-Pro-Ile-Ala [compound 19] | 16.0 | 17.0 | 24.0 |  |
| Val-Val-Ile-Ala [compound 1, reference compound] | 8.0 | 30.0 |  |  |
| Val-Val-Ile-Ile [compound 42] | 24.0 | 27.0 | 29.0 |  |
| Val-Val-Ile-Leu [compound 41] | 0 | 0 | 0 |  |
| Val-Val-Ile-Phe [compound 44] | 0 | 0 | 0 |  |
| Val-Val-Ile-Val [compound 40] | 4.0 | 13.0 | 9.0 |  |
| Val-Val-Leu-Ala [compound 29] | 10.0 | 0 | 0 |  |
| Val-Val-Phe-Ala [compound 36] | 0 | 0 | 0 |  |
| Val-Val-Pro-Ala [compound 33] | 0 | 0 | 3.0 |  |
| Val-Val-Val-Ala [compound 31] | 0 | 0 | 3.0 |  |
| [Aib]VIA [compound 10] | 1.0 | 9.0 | 13.0 |  |
| [Aib][Aib]IA [compound 24] | 13.0 | 18.0 | 73.0 |  |
| [Nva]VIA [compound 11] | 0 | 0 | 0 |  |
| [dA]VIA [compound 3] | 0 | 0 | 0 |  |
| [dI]VIA [compound 6] | 0 | 0 | 0 |  |
| [dL]VIA [compound 4] | 0 | 0 | 2.0 |  |
| [dP]VIA [compound 8] | 5.0 | 9.0 | 4.0 |  |
